In PubChem BioAssay AID463073 (The Scripps Research Institute Molecular Screening Center, 2010):
The campaign covered roughly 2,000 compounds. About 10 (0.5%) were called active.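 The calls were made as follows: active = inhibition above 30%; inactive = the rest.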 For the sample, actives were picked, then their nearest neighbours and some compounds at random. Residues, ends and D or L forms follow the SMILES beside them.

molecular target: Protein-arginine deiminase type-4 (Homo sapiens) (UniProt Q9UM07); assay: blockers of protein arginine deiminase 4 – biochemical, fluorescence polarization, primary screen (AID 463073); conditions: recombinant PAD4, RFA probe fluorescence polarization; at 5 µM; hits give high values;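 also: 0% = PAD4 with DMSO and 100% = wells lacking PAD4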
How it was run: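 System: recombinant PAD4. Amount: PAD4 at 2 µM in dispensed buffer, before additions. Doses: single 5 µM final compound concentration. Timing: 30 min 25 °C preincubation, 5 h 37 °C labeling. Benchmarks: wells lacking PAD4 as full-inhibition control. Repeats: single well per compound. Measured by: FP, ex 525 nm, em 598 nm.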

Chain of Protein-arginine deiminase type-4 (Homo sapiens) (Q9UM07 whole entry, looked up): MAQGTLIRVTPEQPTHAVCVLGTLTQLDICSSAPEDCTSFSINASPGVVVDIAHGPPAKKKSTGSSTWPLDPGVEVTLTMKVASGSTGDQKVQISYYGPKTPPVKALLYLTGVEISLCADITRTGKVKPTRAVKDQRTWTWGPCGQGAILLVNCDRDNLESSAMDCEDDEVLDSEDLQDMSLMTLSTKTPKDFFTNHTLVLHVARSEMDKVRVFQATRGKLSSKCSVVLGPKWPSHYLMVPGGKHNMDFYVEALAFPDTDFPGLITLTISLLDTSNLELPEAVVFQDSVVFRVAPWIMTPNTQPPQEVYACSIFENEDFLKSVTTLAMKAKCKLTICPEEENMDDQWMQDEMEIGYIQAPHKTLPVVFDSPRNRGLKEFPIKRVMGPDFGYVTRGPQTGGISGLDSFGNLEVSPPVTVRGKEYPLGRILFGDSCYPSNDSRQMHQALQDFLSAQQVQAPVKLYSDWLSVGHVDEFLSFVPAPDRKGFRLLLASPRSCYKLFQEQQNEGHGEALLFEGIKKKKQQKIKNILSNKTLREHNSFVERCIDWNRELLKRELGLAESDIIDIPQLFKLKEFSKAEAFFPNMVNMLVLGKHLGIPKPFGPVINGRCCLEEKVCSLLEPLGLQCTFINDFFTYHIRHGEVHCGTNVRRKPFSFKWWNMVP

inhibition, inactive:
COc1ccc(C(=O)/C=C/c2cc(C(=O)O)cc3c2OCOC3)c(O)c1 3%, CC(=O)C1=C(O)C(=O)OC1c1ccc(C)cc1 (stereo not given) 3.6%, CC(=O)NC(CC(C)C)C(=O)NC(Cc1ccccc1)C(N)=O (stereo not drawn) (Ac-Leu-Phe-NH2; configuration not given here) 1.27%, O=C(O)CCn1c(=S)n(CCC(=O)O)c2ccccc21 3.98%, CC1(CC(=O)Nc2ccccc2)NC(=S)N(c2ccccc2)N1 (stereo not given) 0.19%, CC(=O)OCC1OC(n2ccc(=O)[nH]c2=O)C(O)C1O (stereo not given) 1.17%, COc1ccc2c(c1)C(=O)CC(c1ccccc1F)O2 (stereo not given) -3.92%, CCOC(=O)C(NC(=O)CCC(=O)Nc1ccc(S(N)(=O)=O)cc1)C(O)c1ccccc1 (stereo not given) -0.41%, O=C1OC(c2ccccc2)=C/C1=C/c1cccs1 -2.45%, COc1ccc(C2NCCC3(O)CCCCC23)c(OC)c1OC (stereo not given) -0.4%, COc1ccc(C2C3C(C)=NN=C3CC(C)(O)C2C(C)=O)cc1 (stereo not given) -7.27%, Cc1ccc(S(=O)(=O)NC(C(=O)Oc2ccc3c(C(F)(F)F)cc(=O)oc3c2)c2ccccc2)cc1 (stereo not given) 6.06%, COC(=O)[C@H]1[C@H]2C[C@@H]3c4[nH]c5cc(OC)ccc5c4CCN3C[C@H]2C[C@@H](OC(=O)c2ccc(N)cc2)[C@@H]1OC 6.06%, O=c1c(-c2ccccc2)c(O)c2cccc3c2n1CCC3 5.09%, CN(C)CCCNc1ncnc2c1cnn2-c1ccccc1 -1.45%, c1ccc(-c2ccccn2)nc1 0.78%, C=CCNC(=S)N1CCc2c([nH]c3ccccc23)C1C (stereo not given) -0.07%, Cc1cccc(C)c1NS(=O)(=O)c1ccc(NC(=O)c2ccc(Cl)c([N+](=O)[O-])c2)cc1 5.98%, O=P(c1ccccc1)(c1ccccc1)c1nc(-c2ccc(Cl)cc2)oc1N1CCOCC1 4.58%, Cc1ccccc1NC(=O)C1c2ccccc2Oc2ccccc21 -0.73%, CC12CCC(C(=O)NNc3ccccc3)(C(=O)C1=O)C2(C)C (stereo not given) -2.07%, COc1ccc(N2C(=O)C3CCCN3C2=O)cc1 (stereo not given) 4.89%, O=C1Cc2ccccc2C(c2ccccc2)N1 (stereo not given) 0.84%, O=C(NCCC(c1ccccc1)c1ccco1)c1cccs1 (stereo not given) -4.26%, CCOC(=O)c1ccc2[nH]c(C)c(CCC(C)=O)c(=O)c2c1 -4.46%, NC(=O)[C@@H]1[C@@H]2C(=O)N(c3ccc(F)cc3)C(=O)[C@@H]2[C@H]2C=Cc3ccccc3N21 -1.24%, COc1ccc2c(C=O)cn(C)c2c1 -2.41%, CC(=O)[C@@]1(O)CC[C@H]2[C@@H]3C[C@H](C)C4=CC(=O)C=C[C@]4(C)[C@@]3(F)[C@@H](O)C[C@@]21C -5.68%, Cn1c2c(c(=O)[nH]c1=O)C(c1ccc(O)cc1)C1=C(N2)c2ccccc2C1=O (stereo not given) 4.81%, CCc1cc2c(C)cc(=O)oc2cc1OC(=O)C1CCCN1C(=O)OC(C)(C)C (stereo not given) 1.27%, CC(C)CC(=O)Nc1ccc2oc(-c3ccncc3)nc2c1 1.75%, CSCCC(NC(=O)OC(C)(C)C)C(=O)Oc1ccc2c(=O)c(-c3ccc4c(c3)OCCO4)coc2c1 (stereo not given) 14.1%, COC(=O)C1=C(C)N(C)C(=S)NC1c1ccc(Cl)cc1 (stereo not given) 0.42%, CSCCC(NC(=O)/C(=C/c1ccc2c(c1)OCO2)NC(=O)c1cccc([N+](=O)[O-])c1)C(=O)O (stereo not given) -0.41%, c1ccc(Nc2ccccn2)nc1 -4.7%, CC(=O)c1c(N)nc2n(c1=O)CCCCC2 2.24%, CC[n+]1c(C)sc2cc(C)ccc21 0.78%, CC(C)OC(=O)c1ccc(NC(=O)c2cncc(Br)c2)cc1 3.13%, CC(=O)OC[C@H]1O[C@@H](Sc2cccc3cccnc23)[C@H](OC(C)=O)[C@@H](OC(C)=O)[C@H]1OC(C)=O 1.27%, O=C(CN1C(=O)c2ccccc2S1(=O)=O)Nc1ccccc1 -2.01%, O=C1OC(Nc2ccc3c(c2)OCO3)c2ccccc21 (stereo not given) 3.54%, O=C1CC[C@@H](CN(Cc2ccccc2)Cc2cn[nH]c2-c2cc3ccccc3o2)N1 -4.5%, CC(=O)[C@@]1(O)CC[C@H]2[C@@H]3CCC4=CC(=O)CC[C@]4(C)[C@H]3[C@@H](O)C[C@@]21C -0.33%, CCOC(=O)c1cnc2ccccc2c1NCCO 1.39%, CC1(C)C(=O)OC(/C=C\c2ccccc2)C(C)(C)C1=O (stereo not given) -4.36%, O=C(c1ccc(-c2ccccc2)c(F)c1)C1CCCN(C(=O)c2cncs2)C1 (stereo not given) 3.12%, CCSC(=O)CCCCCCCCCCCO 3.34%, CC(C)Cc1cc(C(=O)N2CCC(N3CCC(C(=O)N4CCCC4)CC3)CC2)n[nH]1 1.19%, CNS(=O)(=O)c1ccc(C)cc1 -0.67%, O=C(O)CCSCCC(=O)O -2.7%, COC(=O)[C@@H](N)CS 2.39%, Cc1cccc(OCC(=O)Nc2ccc(C(=O)NCC(C)C)cc2)c1 0.21%, CCc1ccc2oc(=O)cc(CN3CCC(C)CC3)c2c1 -1.47%

inhibition, active:
Cn1nc(-c2ccc(Cl)cc2)nc2c(=O)n(C)c(=O)nc1-2 90.7%, COc1ccc(N2C(=O)[C@@H]3[C@H](C2=O)[C@H]2c4ccccc4C=CN2[C@@H]3C(C)=O)cc1 37.2%
